TbHK1 inh – T. brucei hexokinase 1 inhibition. recombinant TbHK1, G6PDH-coupled NADH A340. inhibition, % at 10 µM. actives 0.11% (n = 220,000);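 active means inhibition of 50% or more in the single-dose primary screen; inactive means inhibition below 50%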
p97 ATPase inh – inhibitors of human p97 ATPase. P55072. recombinant p97 ATPase, Kinase-Glo ATP luminescence, 3 h. inhibition, % at 8 µM. actives 0.42% (n = 220,000); in the data active means inhibition above about 15%;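 further: 0% = DMSO vehicle and 100% = wells lacking enzyme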
Runt-SMMHC FRET – inhibitors of human RUNX1 Runt domain binding to CBFb-SMMHC; Q01196+Q13951; Cerulean-Runt/Venus-CBFb-SMMHC FRET ratio 530/480, 1 h; inhibition, % at 20 µM; actives 0.74% (n = 220,000); AID 1434;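 active means mean inhibition across duplicate retests at 20 µM reaching about 50%, limit read from the data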;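 further: 0% = DMSO wells and 100% = wells with excess untagged CBFb-SMMHC; inhibitors lower the FRET ratio by blocking Runt binding to CBFb-SMMHC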
Hck-Nef inh – human Hck-Nef kinase inhibition; Recombinant Hck-YEEI plus Nef, Z-Lyte FRET kinase assay; P08631; actives 0.68% (n = 220,000); inhibition, % at 20 µM;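 active means Hck-Nef kinase inhibition above about 50%, limit read from the data; inactive means inhibition below that limit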;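 further: 0% = DMSO with Hck plus Nef and 100% = Hck alone without Nef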
Target sequence (P08631 whole entry, looked up): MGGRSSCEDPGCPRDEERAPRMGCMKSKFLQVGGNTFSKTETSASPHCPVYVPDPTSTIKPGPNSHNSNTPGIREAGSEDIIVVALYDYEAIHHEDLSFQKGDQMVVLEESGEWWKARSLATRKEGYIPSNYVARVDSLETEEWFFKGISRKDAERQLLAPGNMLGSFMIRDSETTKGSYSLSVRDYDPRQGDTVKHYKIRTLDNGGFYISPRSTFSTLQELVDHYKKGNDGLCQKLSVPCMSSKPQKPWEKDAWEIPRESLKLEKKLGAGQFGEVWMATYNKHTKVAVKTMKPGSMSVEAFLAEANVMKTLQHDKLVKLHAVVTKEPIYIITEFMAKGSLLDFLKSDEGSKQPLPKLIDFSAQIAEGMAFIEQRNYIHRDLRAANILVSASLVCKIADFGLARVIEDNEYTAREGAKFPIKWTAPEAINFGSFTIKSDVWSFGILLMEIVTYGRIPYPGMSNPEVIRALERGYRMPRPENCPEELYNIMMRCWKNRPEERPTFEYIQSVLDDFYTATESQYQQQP
Runt-CBFb FRET – inhibitors of human RUNX1 Runt domain binding to CBFb | Q01196+Q13951 | Cerulean-Runt/Venus-CBFb FRET ratio 530/480, 1 h | inhibition, % at 20 µM | actives 0.46% (n = 220,000);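 active means inhibition over about 50% at 20 µM in the single-dose screen, limit read from the data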;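 further: 0% = DMSO wells and 100% = excess unlabeled CBFb competitor control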
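Measured by: fluorescence energy transfer, 422 nm excitation, 530/480 nm emission; Assay system: Cerulean-Runt domain; Medium: Tris pH 7.5 buffer with BSA; Measure: loss of energy transfer signal; Controls: 5 µM unlabeled CBFb as full-inhibition high control; Incubation: protein complex preformed 1 h, compound exposure 1 h, room temperature, dark.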
RanGTP-Imp inh – inhibitors of RanGTP-importin-beta interaction, primary screen, biochemical, FRET, CFP-Ran, YFP-importin-beta, homogeneous; AID 2216; actives 1.1% (n = 300,000); inhibition, % (no concentration beside the values); cell-free CFP-Ran/YFP-importin-beta FRET ratio;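 active means more than half of the replicate wells show a fall in the fluorescence ratio signal beyond about 16%, limit read from the data, passing the limit was not always enough; inconclusive means exactly half of the replicate wells pass the set limit; inactive means fewer than half of replicates pass the limit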;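 further: 0% = DMSO wells and 100% = Ran loaded with GDP instead of GTP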
* hit, by the source's call; ? = inconclusive; · = no result shown. An excerpt weighted towards active compounds, which were near 2.1% of everything screened.

SMILES	TbHK1 inh	p97 ATPase inh	Runt-SMMHC FRET	Hck-Nef inh	Runt-CBFb FRET	RanGTP-Imp inh
Cc1cccc2c(C(=O)N3CCN(c4ccccn4)CC3)cc(-c3cccc(Br)c3)nc12	·	·	·	·	·	3.7
Cc1c2c(n3c(nc4ccccc43)c1C#N)N(CCN1CCOCC1)CC2	3.3	7.5	·	75.5*	·	111.5*
CCC(=O)Nc1c(C#N)c2nc3ccccc3nc2n1C1CCCCC1	-3.9	0.8	-25.7	1.3	-5.2	3.7
O=C(NCCN1CCCC1)c1ccc2c(c1)N(Cc1ccccc1)C(=O)c1ccccc1S2(=O)=O	·	·	·	·	·	0.6
N#Cc1c(N)nc2c3c(sc(=N)c2c1N)NC(=O)CC3c1c(F)cccc1Cl (stereo unspecified)	-4.3	7.2	8.7	12.9	8.5	84.8*
COc1cccc(-c2cn3nc4c(nc3n2)CCCC4)c1	-1.0	3.8	2.9	9.1	-1.0	45.6*
CC(=O)C(C)Oc1ccc2c3c(c(=O)oc2c1C)CCCC3 (stereo unspecified)	-11.4	-4.7	38.5	3.5	13.9	4.4
CCOC(=O)C(=O)Cc1nc2ccccc2s1	-17.4	5.9	-0.7	4.6	0.8	51.8*
O=Cc1sc([O-])nc1-[n+]1ccc2ccccc2c1	-9.4	5.6	1.9	21.1	8.5	27.8*
N#CCC(=O)NNc1c([N+](=O)[O-])cc(C(F)(F)F)cc1[N+](=O)[O-]	-14.1	-8.6	-1.5	26.5	-0.6	2.3
O=C(Cn1nnc(-c2ccc(F)cc2)n1)OCC(=O)c1ccccc1	2.6	1.5	-5.8	7.9	-1.1	19.9*
Cc1nnc(NC(=O)c2csc3c2CCC(C)C3)s1 (stereo unspecified)	-4.7	0.5	0.1	15.4	1.1	0.8
Oc1cc2c(cc1O)C1c3ccc(O)c(O)c3OCC1(O)C2 (stereo unspecified)	12.0	15.2*	58.6*	-164.0	62.9*	·
C=C(C)Cc1c(C)c(C#N)c2nc3ccccc3n2c1N1CCCCC1	-12.0	-0.6	32.5	0.8	14.2	28.8*
Cc1ccc(C2NC(=O)c3c(sc4c3CCN(C)C4)N2)s1 (stereo unspecified)	-16.1	0.3	135.9*	1.5	42.4	114.2*
O=c1c2ccccc2sn1-c1ccc(S(=O)(=O)N2CCCC2)cc1	12.8	1.7	12.6	0.1	-2.8	?
Cc1ccc2nc3c(cc(C(=O)NC4CCCCC4)c(=N)n3C3CCCCC3)c(=O)n2c1	·	·	·	·	·	182.0*
Cc1ccc(N/C=C2/Sc3ccccc3NC2=O)cc1	-9.9	-1.8	-8.1	-2.7	35.9	-1.6
CC(=O)Nc1ccccc1NC(=O)C/C(C)=N/NC(=O)c1ccccn1	0.2	4.3	·	17.4	·	-0.8
NC(=O)c1ccccc1N/C=C/C(=O)c1ccc(Cl)cc1Cl	-23.6	-15.1	16.5	5.3	5.0	43.9*
Cc1cc(NCCN2CCOCC2)n2c(nc3ccccc32)c1C#N	-3.3	-0.6	30.6	25.3	12.4	5.3
C=CCn1c(-c2cccs2)nc2ccccc21	-9.5	6.6	1.7	2.2	1.1	·
N#Cc1c(-c2ccccc2)[nH]c(=O)[nH]c1=O	-0.7	-0.7	-0.2	24.2	-0.4	-1.0
CCCCn1c(CCC(=O)O)ccc1-c1cccs1	29.2	1.7	32.1	20.8	17.2	8.6
Cc1ccccc1C(=O)Nc1ccc(C(=O)O)cc1NC(=O)c1ccccc1C	·	·	·	·	·	-5.9
SMILES	TbHK1 inh	p97 ATPase inh	Runt-SMMHC FRET	Hck-Nef inh	Runt-CBFb FRET	RanGTP-Imp inh
Nc1ccc2[nH]ncc2c1	-6.9	4.2	56.9*	3.9	20.2	?
COc1ccc(C(=O)CCC(=O)Nc2cc(Cl)c(O)c(Cl)c2)cc1	·	·	·	·	·	5.1
N#Cc1cc(S(=O)(=O)c2ccccc2)c(N)[nH]c1=O	-6.4	-8.1	34.9	1.1	10.1	8.6
CCCCCCc1cc2cc(-c3nnc(-c4ccccc4OC)o3)c(=O)oc2cc1O	-8.9	3.7	58.0*	3.1	18.1	136.0*
Cc1ccc(NC(=O)CSc2nc3ccccc3c(=O)n2CCCC(=O)NCCCN2CCOCC2)cc1	-2.3	-6.1	-6.5	-16.0	-2.4	-4.0
Cc1cc(C)n(CCC(=O)N/N=C/c2c(O)ccc3ccccc23)n1	-25.2	3.7	44.8	10.4	29.2	36.4*
O=c1c(-c2n[nH]c(=S)o2)cccn1Cc1ccccc1	-15.1	2.1	-16.3	-81.0	-2.3	-3.2
